Measurements as given in ChEMBL document CHEMBL1938288, “Discovery, synthesis, and pharmacological evaluation of spiropiperidine hydroxamic acid based derivatives as structurally novel histone deacetylase (HDAC) inhibitors” (J Med Chem, 2011).
pIC50: −log10 of the molar value. Active and inactive are the calls of the source. No cut-off for these calls is given here.

Experiments:
A549 = experiment: Antiproliferative activity against human A549 cells after 72 hrs by CellTiter-Glo luminescent cell viability assay; format: functional, cell-based; conditions: A549, 72 h
Procedure, shortened: (§1)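 Cells in exponential growth exposed to a range of inhibitor concentrations for 72 h. CellTiter-Glo reagent added, mixed 2 min to lyse cells, luminescence read 10 min later. IC50 derived from the concentration–response. Replicates n ≥ 2, mean shown.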

HCT-116 [1] = experiment: Antiproliferative activity against human HCT116 cells after 72 hrs by CellTiter-Glo luminescent cell viability assay; format: functional, cell-based; conditions: HCT-116, 72 h; procedure, shortened: as §1
Histone deacetylase = experiment: Inhibition of human HDAC in HeLa cell nuclear extracts using KI-104 Fluor de Lys as substrate by fluorescence assay; format: protein assay
Procedure, shortened: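 HDAC activity from partially purified HeLa nuclear extracts, using a fluorogenic acetylated histone peptide (Fluor de Lys) as substrate. Replicates n ≥ 2, mean values reported.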

HCT-116 [2] = experiment: Cell cycle arrest in human HCT116 cells assessed as decrease in G2/M phase cells at 0.3 uM after 24 hrs by flow cytometry; format: functional, cell-based
Procedure, shortened: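 HCT-116 cells treated for 24 h at several concentrations. Harvested, fixed in 70% ethanol at -20 °C, RNase treated (1 mg/mL), stained with propidium iodide. DNA content measured by flow cytometry to give phase distribution, including the subG1 population.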

[3] = Cmax in CD1 mouse at 5 mg/kg, iv; format: ADME, organism-based; set-up: dose 5 mg/kg, route intravenous; conditions: in vivo
Procedure, shortened: (§2)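 Single dose to male CD-1 mice, either iv at 5 mg/kg or oral at 15 mg/kg. Plasma pharmacokinetic parameters were calculated from these dosings.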

[4] = AUC (0 to infinity) in CD1 mouse at 5 mg/kg, iv; format: ADME, organism-based; set-up: time infinity, dose 5 mg/kg, route intravenous; conditions: plasma; procedure, shortened: as §2
[5] = Plasma clearance in CD1 mouse at 5 mg/kg, iv and 15 mg/kg, po; format: ADME, organism-based; procedure, shortened: as §2
[6] = Volume of distribution at steady state in CD1 mouse at 5 mg/kg, iv and 15 mg/kg, po; format: ADME, organism-based; conditions: in vivo, read-out: Vdss; procedure, shortened: as §2
[7] = Oral bioavailability in CD1 mouse at 15 mg/kg; format: ADME, organism-based; conditions: in vivo; procedure, shortened: as §2
Mus musculus [8] = experiment: Toxicity in human HCT116 cells xenografted CD1 nude mouse assessed as signs of toxicity at 35 to 150 mg/kg, po administered for 5 days/week for 17 days; format: organism-based, HCT-116; set-up: dose 35-150 mg/kg, route oral; conditions: in vivo
HCT-116 [9] = experiment: Antitumor activity against human HCT116 cells xenografted in po dosed CD1 nude mouse assessed as reduced tumor volume administered for 5 days/week for 17 days; format: functional, organism-based
Procedure, shortened: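 Female CD-1 nude mice bearing subcutaneous flank HCT-116 tumours (5 × 10⁶ cells injected). Dosing began at about 100 mm³ tumour volume. Given orally at 35–150 mg/kg in water with 5% DMSO and 9.5% encapsin, 5 days/week for 17 days. Tumour volume tracked against vehicle controls. T/C = mean relative tumour volume treated / control.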

Mus musculus [10] = experiment: Toxicity in human HCT116 cells xenografted CD1 nude mouse assessed as change in body weight at 35 to 150 mg/kg, po administered for 5 days/week for 17 days; format: organism-based, HCT-116; set-up: dose 35-150 mg/kg, route oral; conditions: in vivo
Mus musculus [11] = experiment: Increase of histone H4 cetylation in human HCT116 cells xenografted in CD1 mouse at 35 to 150 mg/kg, po administered for 5 days/week for 17 days by immunohistochemistry; format: functional, organism-based; conditions: HCT-116
Procedure, shortened: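 Xenograft tumours from the oral efficacy study were collected 2 h after the last dose. They were formalin-fixed, paraffin-embedded, unmasked in TEG buffer pH 9, treated 5 min with 3% H2O2, and incubated overnight at 4 °C with anti-acetyl-histone H4. Staining was developed by HRP detection with hematoxylin counterstain. Positive cells and signal intensity were compared with vehicle.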

Histone deacetylase 1 = Histone deacetylase 1 (Homo sapiens, UniProt Q13547); experiment: Inhibition of HDAC1 using carboxyfluorescein-labeled peptide as substrate after 17 hrs by fluorescence assay
Procedure, shortened: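 Purified HDAC isoforms incubated with compound and 1 μM carboxyfluorescein-labelled peptide for 17 h at 25 °C. Reaction stopped with HEPES/0.08% SDS. Substrate and product separated electrophoretically and read by fluorescence. Run in duplicate. IC50 from 12-point curves by nonlinear regression.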

Histone deacetylase 4 = Histone deacetylase 4 (Homo sapiens, UniProt P56524); experiment: Inhibition of HDAC4 using carboxyfluorescein-labeled peptide as substrate after 17 hrs by fluorescence assay
Procedure, shortened: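 Stopped with HEPES/0.08% SDS. Substrate and product separated electrophoretically, read by green fluorescence. Duplicates. IC50 from 12-point concentration-response curves by nonlinear regression. Run by contract lab.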

[12] = biological target: Histone deacetylase (Homo sapiens) (UniProt Q13547+O15379+Q9UBN7+Q92769+Q9UQL6+Q8WUI4+Q9BY41+Q96DB2+P56524+Q9UKV0+Q969S8); conditions: HCT-116, 0.001 to 10 uM

Sequence of Histone deacetylase 4 (P56524 whole entry): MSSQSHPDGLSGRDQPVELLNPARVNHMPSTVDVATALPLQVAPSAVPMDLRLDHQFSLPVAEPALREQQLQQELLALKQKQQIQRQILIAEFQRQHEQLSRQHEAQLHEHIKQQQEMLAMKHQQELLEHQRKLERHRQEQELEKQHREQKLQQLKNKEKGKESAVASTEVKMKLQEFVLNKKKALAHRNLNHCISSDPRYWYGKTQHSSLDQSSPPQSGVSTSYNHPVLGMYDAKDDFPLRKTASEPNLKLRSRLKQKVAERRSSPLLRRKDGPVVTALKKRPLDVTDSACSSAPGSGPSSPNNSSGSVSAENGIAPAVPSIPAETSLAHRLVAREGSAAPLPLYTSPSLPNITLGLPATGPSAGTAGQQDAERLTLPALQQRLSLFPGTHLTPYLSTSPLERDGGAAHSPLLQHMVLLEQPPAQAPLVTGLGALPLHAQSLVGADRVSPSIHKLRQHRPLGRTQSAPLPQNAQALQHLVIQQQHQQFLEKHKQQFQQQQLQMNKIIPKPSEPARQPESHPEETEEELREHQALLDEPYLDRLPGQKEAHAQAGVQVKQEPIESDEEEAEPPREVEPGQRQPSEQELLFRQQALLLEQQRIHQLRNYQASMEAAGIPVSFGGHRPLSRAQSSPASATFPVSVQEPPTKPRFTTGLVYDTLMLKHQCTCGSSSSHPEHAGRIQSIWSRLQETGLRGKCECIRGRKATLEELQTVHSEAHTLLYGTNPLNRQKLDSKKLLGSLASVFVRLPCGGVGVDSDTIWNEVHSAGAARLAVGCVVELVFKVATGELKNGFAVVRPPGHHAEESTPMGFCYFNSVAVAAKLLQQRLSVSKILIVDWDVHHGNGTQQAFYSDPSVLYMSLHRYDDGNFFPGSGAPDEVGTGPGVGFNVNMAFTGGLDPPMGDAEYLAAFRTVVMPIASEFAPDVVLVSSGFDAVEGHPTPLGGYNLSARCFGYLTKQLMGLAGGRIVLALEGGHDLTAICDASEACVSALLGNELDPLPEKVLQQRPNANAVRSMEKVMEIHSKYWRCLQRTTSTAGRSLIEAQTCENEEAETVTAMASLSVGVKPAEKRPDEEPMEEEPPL
Sequence of Histone deacetylase 1 (Q13547 whole entry, canonical isoform): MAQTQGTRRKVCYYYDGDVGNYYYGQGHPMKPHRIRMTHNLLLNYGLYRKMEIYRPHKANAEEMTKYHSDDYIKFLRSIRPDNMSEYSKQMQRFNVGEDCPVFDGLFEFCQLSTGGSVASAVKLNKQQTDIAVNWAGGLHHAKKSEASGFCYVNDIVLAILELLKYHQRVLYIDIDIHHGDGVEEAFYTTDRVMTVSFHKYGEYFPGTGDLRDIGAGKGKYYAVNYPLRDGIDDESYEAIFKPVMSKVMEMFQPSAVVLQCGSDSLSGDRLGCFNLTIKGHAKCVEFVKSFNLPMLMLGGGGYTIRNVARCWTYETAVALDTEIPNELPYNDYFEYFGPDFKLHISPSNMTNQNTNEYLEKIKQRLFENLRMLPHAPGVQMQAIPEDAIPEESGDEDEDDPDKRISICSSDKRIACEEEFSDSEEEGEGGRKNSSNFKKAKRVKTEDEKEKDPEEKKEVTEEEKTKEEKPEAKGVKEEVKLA

O=C(/C=C/c1ccc2c(c1)C(=O)CC1(CCN(Cc3ccccc3)CC1)O2)NO
pIC50 (A549): 6.11 | pIC50 (HCT-116 [1]): 6.32 | IC50 (Histone deacetylase): 121 nM | Activity (HCT-116 [2]): Active | Cmax [3]: 12.5 µM | AUC(0-inf) [4]: 847 ng·h/mL | clearance [5]: 98 mL/min/kg | Vd [6]: 8.9 L/kg | bioavailability [7]: 31.5% | Activity (Mus musculus [8]): Non-toxic | Activity (HCT-116 [9]): Dose-dependent effect | Activity (Mus musculus [10]): Non-toxic | Activity (Mus musculus [11]): Active | pIC50 (Histone deacetylase 1): 7.03 | pIC50 (Histone deacetylase 4): 6.90 | inhibition [12]: tde
